These results are taken from the RNAGym collection of RNA variant scans (doi:10.1126/science.aae0568).

This sample holds only a part of the variants without activity.

The labels stand for the following.
B1: tRNA (parent)
chain: GUUCCGUUGGCGUAAUGGUAACGCGUCUCCCUCCUAAGGAGAAGACUGCGGGUUCGAGUCCCGUACGGAACG

Variants of B1 are the subject of this series. Description: yeast fitness relative to wild type (ratio to wild type); higher = fitter; tRNA-Arg(CCU), competitive growth, 37 C, YPD. The method, boiled down: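 Variants of the tRNA-Arg(CCU) gene, chemically synthesised with a 3% per-site mutation rate at 69 sites, were placed at the native genomic locus in Saccharomyces cerevisiae. The pooled strains were competed in YPD at 37°C for 24 hours in six parallel replicates. Gene amplicons from the start population and from each end population were read by 100-nucleotide paired-end sequencing. Darwinian fitness relative to wild type came from changes in genotype frequencies; genotypes needed ≥ 100 starting reads, and estimates < 0.5 were set to 0.5.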
Take G9C C31U: the yeast fitness is 0.676.

On to C22U C31G A43U C49U C60A A70G, for which the yeast fitness was at most 0.5.

For the variant C24G C33A C62A, the yeast fitness was at most 0.5.

As for C24G C55A, the yeast fitness came to 0.66.

For the variant A14U G17A C22U C33G, the yeast fitness was 0.567.

On to C60G A70C, for which the yeast fitness was 0.66.

For the variant G12C G23C C49G A57U A65C, the yeast fitness is at most 0.5.

As to A14G C29U A57C, the yeast fitness is at most 0.5.

With A20U A36G A37G C55G, the yeast fitness came to 0.546.

U2G A36U G68C: the yeast fitness is 0.605.

Regarding C5G C55G U59C C60U G67U, the yeast fitness was at most 0.5.

For U16A U19C C33G A43G U54A, the yeast fitness was at most 0.5.

In the case of A40G G44A, the yeast fitness came out at 0.717.

Take A21G A43C C60G G68C: the yeast fitness was at most 0.5.

For A14U C30U U59A, the yeast fitness is at most 0.5.

As for A40G C55A, the yeast fitness is 0.626.

On to U3C A40G C46A U53C, for which the yeast fitness came to 0.663.

Consider A15G A37G A70C, for which the yeast fitness was found to be 0.664.

As to U26A C31A, the yeast fitness is 0.803.

Regarding G9A A43G, the yeast fitness came out at 0.987.

As to A36C A69C, the yeast fitness amounted to 0.644.

With G6C U7A C27U, the yeast fitness is at most 0.5.

Take A15U A37U C49G A65G: the yeast fitness was at most 0.5.

As for C4U C34G G52A A69C, the yeast fitness was at most 0.5.

As to C29U C33U, the yeast fitness was 0.826.

Take C24U U59C: the yeast fitness is 0.879.

With U13A A21C U54G C66U, the yeast fitness is at most 0.5.

For A36C A70C, the yeast fitness came to 0.605.

Consider A20U C31A C33G U47C C60A, for which the yeast fitness was at most 0.5.

As to U35C C61A G67C, the yeast fitness is at most 0.5.

As to G23C U47G C62G G68A, the yeast fitness is at most 0.5.

For the variant U19A C29A U32A U54C C55G C60G, the yeast fitness is at most 0.5.

For A14G A21C C34A U47C, the yeast fitness was at most 0.5.

Turning to A14C A45C C60G, the yeast fitness is at most 0.5.

For C5G A15G U28C A45C, the yeast fitness is at most 0.5.

Take U3A C27U A69C: the yeast fitness worked out at 0.713.

Take C5U A36C: the yeast fitness turned out to be 0.69.

For U8C A14G, the yeast fitness turned out to be 0.934.

Turning to C31G C34G A36G C66A, the yeast fitness is at most 0.5.

Consider G18A C22A, for which the yeast fitness amounted to 0.805.

With U19A C33U A36U C60U, the yeast fitness was at most 0.5.

Turning to C5U U13C G39C A45G, the yeast fitness is at most 0.5.

For U2A U8C C30G U59A U64A, the yeast fitness was 0.569.

As for A14G U19G C46U A57G A70C, the yeast fitness is at most 0.5.

As for U3C A20C C46U C60U C61U, the yeast fitness was 0.759.

Turning to U2C A15C U19C C22G C34U G39C C62U A65C, the yeast fitness is at most 0.5.

Turning to U7A U54C, the yeast fitness was determined as 0.734.

In the case of U16C A21U C62U, the yeast fitness is at most 0.5.

A21U C33U A57U U59C C66U: the yeast fitness was 0.538.

As for C4U A36G, the yeast fitness was 1.02.

As for U13A C27G U28A A65U A70U, the yeast fitness amounted to 0.543.

As to C24U A69C, the yeast fitness worked out at 0.887.

For G9A G10A C11U, the yeast fitness came out at 0.668.

On to C4G C30A G67A, for which the yeast fitness was at most 0.5.

Turning to A14U A21G G39C A45G U53C C62U, the yeast fitness was at most 0.5.

Consider A15G U64C, for which the yeast fitness stood at 0.976.

For the variant C5A A14C, the yeast fitness worked out at 0.603.

Regarding C30U G38A, the yeast fitness was found to be 1.

Regarding C5A U13C U19C C33G, the yeast fitness is at most 0.5.

Turning to U2C G10A U54A, the yeast fitness was 0.554.

As for U26A U32A, the yeast fitness is 0.805.

Regarding C4U A65C G68A, the yeast fitness amounted to 1.03.

On to C31G A37C A57U, for which the yeast fitness was at most 0.5.

Take C22G G44C C60U: the yeast fitness is 0.762.

For U13A A15G C27U, the yeast fitness stood at 0.601.

For the variant C22G C29G A69U, the yeast fitness amounted to 0.626.

Regarding A21G C24G C31G A43U, the yeast fitness was at most 0.5.

In the case of C5U A36C A43G U54A C55G A69U, the yeast fitness is at most 0.5.

C5U G9A C31A A57C C66A A69U: the yeast fitness is at most 0.5.

For G6A A15U A20G, the yeast fitness was at most 0.5.

Turning to U16C A20G G52A, the yeast fitness was at most 0.5.

As for C4G C34U C55A G68C, the yeast fitness was at most 0.5.

Turning to U3G G48U, the yeast fitness stood at 0.937.

For G6A U8C U13G C27U C61G, the yeast fitness worked out at 0.567.

As to U3A A21C C24G G63A, the yeast fitness was at most 0.5.

In the case of G6A A45U A57C, the yeast fitness was at most 0.5.

In the case of A14C G18A C30U C49A, the yeast fitness was at most 0.5.

For A40C A45C C62U, the yeast fitness is at most 0.5.

With U28G C34G G44C U64G, the yeast fitness is at most 0.5.

On to U7A C33A C46U G63U, for which the yeast fitness turned out to be 0.574.

As for C24G C30A U47C, the yeast fitness is 0.586.

As for C11A C31A U53A, the yeast fitness was at most 0.5.

Consider U8C A70U, for which the yeast fitness is 0.994.

Regarding U2A C60A, the yeast fitness was 0.645.

For U13C C29U C31U U54G A65U G67A, the yeast fitness is at most 0.5.

Take U2C A57U: the yeast fitness was found to be 0.685.

With A42C C49G, the yeast fitness stood at 0.759.

In the case of U8C C24G G38C, the yeast fitness is at most 0.5.

For the variant U7A U26C A40G A43U C49A, the yeast fitness stood at 0.622.

For the variant U16G C30U, the yeast fitness is 0.777.

G18A C29A: the yeast fitness came out at 0.539.

As to U3C C24A C62A A65C, the yeast fitness was at most 0.5.

For the variant G18C A20U C31U G48A C55U G68U, the yeast fitness was determined as 0.586.

For U16C C31U C33A C34G U35A G52A, the yeast fitness was at most 0.5.

Consider C5G C33A, for which the yeast fitness was 0.616.

Take U3G A15G C24G G44A G50A C55U: the yeast fitness was at most 0.5.

Consider G17C C34U G68A, for which the yeast fitness was 0.536.

For U7C G18C A37G G51C, the yeast fitness stood at 0.697.

Consider U8C U26C, for which the yeast fitness is 0.837.

With G17C C22A C31G C55G, the yeast fitness was at most 0.5.

A15G G48A G58C: the yeast fitness is 0.759.

On to C24U A45U G58A, for which the yeast fitness amounted to 0.647.

On to G12A C31G, for which the yeast fitness was 0.963.

As to U7C C30U G39C U54C U64C, the yeast fitness was at most 0.5.

For U3G G17A, the yeast fitness amounted to 0.665.

As to C33A A40U G51U U64A, the yeast fitness was at most 0.5.

As for C4G G17A C66U, the yeast fitness turned out to be 0.596.

On to U3C A21C A65C, for which the yeast fitness was at most 0.5.

G6C A42C C62G: the yeast fitness is at most 0.5.

As to C5A C27U G39A A40G, the yeast fitness is 0.577.

For C33G G48A C66G A70C, the yeast fitness is 0.524.

For C4A A57C C66U, the yeast fitness was at most 0.5.

Consider A14C U28A U54A C61G A69C, for which the yeast fitness is at most 0.5.

In the case of A14G G39C U47C, the yeast fitness was at most 0.5.

For the variant G6C G51A A70G, the yeast fitness was at most 0.5.

For C55A C62U C66U, the yeast fitness amounted to 0.517.

In the case of C5U A20G G44C, the yeast fitness was 0.764.

Take U3C C11U G17A C49U: the yeast fitness is at most 0.5.

For G12C A40C C46U C49A U64A, the yeast fitness was at most 0.5.

Turning to U8A C30G C61A, the yeast fitness is at most 0.5.

As for C4U G10C G23A U26C A43G U53A, the yeast fitness was at most 0.5.

As for U3A C5G C29G A36C C49U U53G, the yeast fitness is at most 0.5.

U3A C4U G25C G58C: the yeast fitness is at most 0.5.

Turning to G6U U8C, the yeast fitness is 0.769.

Take U32A A70G: the yeast fitness came to 0.841.

Turning to C31A C33U C49U, the yeast fitness was at most 0.5.

Consider G10C G44A, for which the yeast fitness worked out at 0.699.

With C30U A43U C55A, the yeast fitness was at most 0.5.

For G12C C24U A43C, the yeast fitness was at most 0.5.

Consider C29G C33U U47A C61U A69C, for which the yeast fitness was at most 0.5.

On to G6C A37G, for which the yeast fitness came out at 0.728.

With C5G U26C G44A, the yeast fitness worked out at 0.529.

For the variant U2A C34G G58C C66U, the yeast fitness is at most 0.5.

As for C34U A40U, the yeast fitness came to 0.632.

C34U G44C A45C C66A: the yeast fitness turned out to be 0.591.

As for C4A C11G U19G U53C, the yeast fitness amounted to 0.698.

For U16C C22U A37U C49A, the yeast fitness came out at 0.574.

As to U53A A65U, the yeast fitness is 0.601.

Regarding A21C A37G C49A, the yeast fitness is at most 0.5.

As for G10A C31G, the yeast fitness is 0.651.

For the variant G17C G52A G56A A65U A70G, the yeast fitness was at most 0.5.

In the case of A15C C24A U59C C62U, the yeast fitness was at most 0.5.

For the variant C4U G18A G23C C24G C46G A57G, the yeast fitness is at most 0.5.

As to G12A C29U, the yeast fitness is 0.735.

For the variant U2G U16G A21U C33A C66G, the yeast fitness was at most 0.5.

As to A37G C61A G63C, the yeast fitness was at most 0.5.

In the case of U2G G58A, the yeast fitness was determined as 1.16.

Turning to G6C G12C, the yeast fitness worked out at 0.676.

On to C5U G6A C31G G50C U54C, for which the yeast fitness is at most 0.5.

For the variant U8C A15U G25A C34G U54A, the yeast fitness is at most 0.5.

Regarding U28G A40U G56A, the yeast fitness was 1.02.

In the case of C4A C27U U32C G48C, the yeast fitness is at most 0.5.

As to G17A U47A, the yeast fitness was 0.823.

Take U3C U26A: the yeast fitness stood at 0.856.

On to C5A A20U C31G C61U, for which the yeast fitness is at most 0.5.

For the variant U2A C4A U19G, the yeast fitness was at most 0.5.

With C4A C29G A57G U59A A69U, the yeast fitness was at most 0.5.

With C11A A20U C30G A45C G48A, the yeast fitness was at most 0.5.

As to U8A G18C, the yeast fitness is at most 0.5.

For the variant U7A A21U A42G C55U A70C, the yeast fitness is at most 0.5.

For the variant A42G U47A C66U, the yeast fitness worked out at 0.567.

Take C5G A15C C22A: the yeast fitness turned out to be 0.627.

A15U G25C C61U G63C: the yeast fitness was found to be 0.545.

On to A21G A65U, for which the yeast fitness stood at 0.848.

For C24U C33A U47C, the yeast fitness came to 0.516.

Consider A14C A21G G25A C33U C61A A69U, for which the yeast fitness was at most 0.5.

With C4A C33A A65G, the yeast fitness was at most 0.5.
